Data reported in ChEMBL document CHEMBL1944603, “An efficient synthesis of highly functionalized novel chromeno[4,3-b]pyrroles and indolizino[6,7-b]indoles as potent antimicrobial and antioxidant agents” (2012).
In brackets after ≈: the same amount, converted by molar mass.

Tests used:
Type in all cases: functional
[1] = test system: Bacillus subtilis; assay: Antimicrobial activity against Bacillus subtilis at 50 ug/ml by agar diffusion assay
Outline: (§1)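 Agar diffusion assay in duplicate against the human bacterial pathogens; tetracycline as reference control.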

[2] = test system: Staphylococcus aureus; assay: Antimicrobial activity against Staphylococcus aureus at 25 ug/ml by agar diffusion assay; outline: as §1
[3] = test system: Klebsiella pneumoniae; assay: Antimicrobial activity against Klebsiella pneumoniae at 25 ug/ml by agar diffusion assay; outline: as §1
[4] = test system: Pseudomonas aeruginosa; assay: Antimicrobial activity against Pseudomonas aeruginosa at 25 ug/ml by agar diffusion assay; outline: as §1
[5] = test system: Pseudomonas aeruginosa; assay: Antimicrobial activity against Pseudomonas aeruginosa at 100 ug/ml by agar diffusion assay; outline: as §1
[6] = test system: Bacillus subtilis; assay: Antimicrobial activity against Bacillus subtilis at 75 ug/ml by agar diffusion assay; outline: as §1
[7] = test system: Staphylococcus aureus; assay: Antimicrobial activity against Staphylococcus aureus at 75 ug/ml by agar diffusion assay; outline: as §1
[8] = test system: Bacillus subtilis; assay: Antimicrobial activity against Bacillus subtilis at 100 ug/ml by agar diffusion assay; outline: as §1
[9] = test system: Staphylococcus aureus; assay: Antimicrobial activity against Staphylococcus aureus at 100 ug/ml by agar diffusion assay; outline: as §1
[10] = test system: Bacillus subtilis; assay: Antimicrobial activity against Bacillus subtilis at 25 ug/ml by agar diffusion assay; outline: as §1
[11] = test system: Staphylococcus aureus; assay: Antimicrobial activity against Staphylococcus aureus at 50 ug/ml by agar diffusion assay; outline: as §1
[12] = test system: Pseudomonas aeruginosa; assay: Antimicrobial activity against Pseudomonas aeruginosa at 75 ug/ml by agar diffusion assay; outline: as §1
[13] = test system: Pseudomonas aeruginosa; assay: Antimicrobial activity against Pseudomonas aeruginosa at 50 ug/ml by agar diffusion assay; outline: as §1
[14] = test system: Klebsiella pneumoniae; assay: Antimicrobial activity against Klebsiella pneumoniae at 50 ug/ml by agar diffusion assay; outline: as §1
[15] = test system: Klebsiella pneumoniae; assay: Antimicrobial activity against Klebsiella pneumoniae at 100 ug/ml by agar diffusion assay; outline: as §1
[16] = test system: Klebsiella pneumoniae; assay: Antimicrobial activity against Klebsiella pneumoniae at 75 ug/ml by agar diffusion assay; outline: as §1
[17] = test system: Fusarium oxysporum; assay: Antifungal activity against Fusarium oxysporum
Outline: (§2)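 Agar diffusion assay in duplicate against the plant fungal pathogens; read-out as minimum inhibitory concentration (MIC); carbendazim as reference control.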

[18] = test system: Radical scavenging activity; assay: Antioxidant activity assessed as DPPH free radical scavenging activity at 1000 ug by spectrophotometer
Outline: (§3)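 DPPH radical scavenging measured spectrophotometrically by Blois's method at 50, 500 and 1000 µg. Absorbance read at 517 nm. Percent scavenging is the absorbance decrease at 517 nm relative to the absorbance of DPPH solution without test compound. L-ascorbic acid as standard.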

[19] = test system: Macrophomina phaseolina; assay: Antifungal activity against Macrophomina phaseolina; outline: as §2
[20] = test system: Radical scavenging activity; assay: Antioxidant activity assessed as DPPH free radical scavenging activity at 500 ug by spectrophotometer; outline: as §3
[21] = test system: Radical scavenging activity; assay: Antioxidant activity assessed as DPPH free radical scavenging activity at 50 ug by spectrophotometer; outline: as §3

CN(C)[C@@H]1C(O)=C(C(N)=O)C(=O)[C@@]2(O)C(O)=C3C(=O)c4c(O)cccc4[C@@](C)(O)[C@H]3C[C@@H]12 [TETRACYCLINE]
inhibition zone (IZ) [1]: 24 mm | inhibition zone (IZ) [2]: 22 mm | inhibition zone (IZ) [3]: 18 mm | inhibition zone (IZ) [4]: 20 mm | inhibition zone (IZ) [5]: > 40 mm | inhibition zone (IZ) [6]: 29 mm | inhibition zone (IZ) [7]: 29 mm | inhibition zone (IZ) [8]: > 40 mm | inhibition zone (IZ) [9]: > 40 mm | inhibition zone (IZ) [10]: 15 mm | inhibition zone (IZ) [11]: 24 mm | inhibition zone (IZ) [12]: 28 mm | inhibition zone (IZ) [13]: 26 mm | inhibition zone (IZ) [14]: 22 mm | inhibition zone (IZ) [15]: > 40 mm | inhibition zone (IZ) [16]: 28 mm

COC(=O)[C@]12Cc3c([nH]c4ccccc34)[C@@H](c3ccc(OC)cc3)N1[C@@H]1c3c(ccc4ccccc34)OC[C@@H]1C2
inhibition zone (IZ) [1]: 12 mm | inhibition zone (IZ) [2]: 9 mm | MIC [17]: 100 µg/mL (≈ 188 µM) | Activity [18]: 81% | inhibition zone (IZ) [3]: 9 mm | inhibition zone (IZ) [4]: 10 mm | inhibition zone (IZ) [5]: 19 mm | inhibition zone (IZ) [6]: 17 mm | MIC [19]: 95 µg/mL (≈ 179 µM) | inhibition zone (IZ) [7]: 18 mm | inhibition zone (IZ) [8]: 20 mm | Activity [20]: 48% | Activity [21]: 18% | inhibition zone (IZ) [9]: 20 mm | inhibition zone (IZ) [10]: 9 mm | inhibition zone (IZ) [11]: 11 mm | inhibition zone (IZ) [12]: 16 mm | inhibition zone (IZ) [13]: 12 mm | inhibition zone (IZ) [14]: 11 mm | inhibition zone (IZ) [15]: 20 mm | inhibition zone (IZ) [16]: 18 mm

COC(=O)[C@]12Cc3c([nH]c4ccccc34)[C@@H](c3ccc(Cl)cc3)N1[C@@H]1c3ccccc3OC[C@@H]1C2
inhibition zone (IZ) [1]: 21 mm | inhibition zone (IZ) [2]: 20 mm | MIC [17]: 70 µg/mL (≈ 144 µM) | Activity [18]: 68% | inhibition zone (IZ) [3]: 16 mm | inhibition zone (IZ) [4]: 16 mm | inhibition zone (IZ) [5]: 36 mm | inhibition zone (IZ) [6]: 26 mm | MIC [19]: 20 µg/mL (≈ 41.2 µM) | inhibition zone (IZ) [7]: 24 mm | inhibition zone (IZ) [8]: 36 mm | Activity [20]: 43% | Activity [21]: 21% | inhibition zone (IZ) [9]: 29 mm | inhibition zone (IZ) [10]: 13.5 mm | inhibition zone (IZ) [11]: 21 mm | inhibition zone (IZ) [12]: 25 mm | inhibition zone (IZ) [13]: 22 mm | inhibition zone (IZ) [14]: 20 mm | inhibition zone (IZ) [15]: 30 mm | inhibition zone (IZ) [16]: 25 mm

COC(=O)[C@]12Cc3c([nH]c4ccccc34)[C@@H](c3ccc(OC)cc3)N1[C@@H]1c3ccccc3OC[C@@H]1C2
inhibition zone (IZ) [1]: 11 mm | MIC [17]: 35 µg/mL (≈ 72.8 µM) | Activity [18]: 68% | inhibition zone (IZ) [3]: 8 mm | inhibition zone (IZ) [4]: 7 mm | inhibition zone (IZ) [5]: 20 mm | inhibition zone (IZ) [6]: 18 mm | MIC [19]: 50 µg/mL (≈ 104 µM) | inhibition zone (IZ) [7]: 16 mm | inhibition zone (IZ) [8]: 19 mm | Activity [20]: 50% | Activity [21]: 28% | inhibition zone (IZ) [9]: 18 mm | inhibition zone (IZ) [10]: 8 mm | inhibition zone (IZ) [11]: 12 mm | inhibition zone (IZ) [12]: 15 mm | inhibition zone (IZ) [13]: 11 mm | inhibition zone (IZ) [14]: 11 mm | inhibition zone (IZ) [15]: 20 mm | inhibition zone (IZ) [16]: 19 mm

COC(=O)[C@]12Cc3c([nH]c4ccccc34)[C@@H](c3ccccc3)N1[C@@H]1c3ccccc3OC[C@@H]1C2
inhibition zone (IZ) [1]: 11 mm | inhibition zone (IZ) [2]: 9 mm | MIC [17]: 30 µg/mL (≈ 66.6 µM) | Activity [18]: 70% | inhibition zone (IZ) [3]: 9 mm | inhibition zone (IZ) [4]: 9 mm | inhibition zone (IZ) [5]: 24 mm | inhibition zone (IZ) [6]: 20 mm | MIC [19]: 40 µg/mL (≈ 88.8 µM) | inhibition zone (IZ) [7]: 18 mm | inhibition zone (IZ) [8]: 25 mm | Activity [20]: 53% | Activity [21]: 28% | inhibition zone (IZ) [9]: 25 mm | inhibition zone (IZ) [10]: 9 mm | inhibition zone (IZ) [11]: 11 mm | inhibition zone (IZ) [12]: 20 mm | inhibition zone (IZ) [13]: 12 mm | inhibition zone (IZ) [14]: 11 mm | inhibition zone (IZ) [15]: 26 mm | inhibition zone (IZ) [16]: 19 mm

COC(=O)[C@]12Cc3c([nH]c4ccccc34)[C@@H](c3ccc(C)cc3)N1[C@@H]1c3ccccc3OC[C@@H]1C2
inhibition zone (IZ) [1]: 12 mm | inhibition zone (IZ) [2]: 9 mm | MIC [17]: 110 µg/mL (≈ 237 µM) | Activity [18]: 73% | inhibition zone (IZ) [3]: 8 mm | inhibition zone (IZ) [4]: 8 mm | inhibition zone (IZ) [5]: 19 mm | inhibition zone (IZ) [6]: 15 mm | MIC [19]: 80 µg/mL (≈ 172 µM) | inhibition zone (IZ) [7]: 17 mm | inhibition zone (IZ) [8]: 20 mm | Activity [20]: 49% | Activity [21]: 24% | inhibition zone (IZ) [9]: 18 mm | inhibition zone (IZ) [10]: 9 mm | inhibition zone (IZ) [11]: 13 mm | inhibition zone (IZ) [12]: 16 mm | inhibition zone (IZ) [13]: 12 mm | inhibition zone (IZ) [14]: 13 mm | inhibition zone (IZ) [15]: 19 mm | inhibition zone (IZ) [16]: 18 mm

COC(=O)[C@]12Cc3c([nH]c4ccccc34)[C@@H](c3ccc(Cl)cc3)N1[C@@H]1c3c(ccc4ccccc34)OC[C@@H]1C2
inhibition zone (IZ) [1]: 18 mm | inhibition zone (IZ) [2]: 14 mm | MIC [17]: 90 µg/mL (≈ 168 µM) | Activity [18]: 75% | inhibition zone (IZ) [3]: 11 mm | inhibition zone (IZ) [4]: 12 mm | inhibition zone (IZ) [5]: 26 mm | inhibition zone (IZ) [6]: 21 mm | MIC [19]: 105 µg/mL (≈ 196 µM) | inhibition zone (IZ) [7]: 20 mm | inhibition zone (IZ) [8]: 26 mm | Activity [20]: 44% | Activity [21]: 26% | inhibition zone (IZ) [9]: 28 mm | inhibition zone (IZ) [10]: 12 mm | inhibition zone (IZ) [11]: 17 mm | inhibition zone (IZ) [12]: 20 mm | inhibition zone (IZ) [13]: 16 mm | inhibition zone (IZ) [14]: 15 mm | inhibition zone (IZ) [15]: 25 mm | inhibition zone (IZ) [16]: 22 mm

COC(=O)Nc1nc2ccccc2[nH]1 [CARBENDAZIM]
MIC [17]: 20 µg/mL (≈ 105 µM) | MIC [19]: 15 µg/mL (≈ 78.5 µM)

COC(=O)[C@]12Cc3c([nH]c4ccccc34)[C@@H](c3cccc([N+](=O)[O-])c3)N1[C@@H]1c3ccccc3OC[C@@H]1C2
inhibition zone (IZ) [1]: 21 mm | inhibition zone (IZ) [2]: 20 mm | MIC [17]: 90 µg/mL (≈ 182 µM) | Activity [18]: 70% | inhibition zone (IZ) [3]: 15 mm | inhibition zone (IZ) [4]: 17 mm | inhibition zone (IZ) [5]: 40 mm | inhibition zone (IZ) [6]: 28 mm | MIC [19]: 25 µg/mL (≈ 50.5 µM) | inhibition zone (IZ) [7]: 24 mm | inhibition zone (IZ) [8]: 40 mm | Activity [20]: 42% | Activity [21]: 18% | inhibition zone (IZ) [9]: 36 mm | inhibition zone (IZ) [10]: 14 mm | inhibition zone (IZ) [11]: 22 mm | inhibition zone (IZ) [12]: 26 mm | inhibition zone (IZ) [13]: 24 mm | inhibition zone (IZ) [14]: 20 mm | inhibition zone (IZ) [15]: 36 mm | inhibition zone (IZ) [16]: 25 mm

O=C1O[C@H]([C@@H](O)CO)C(O)=C1O
Activity [18]: 99% | Activity [20]: 97% | Activity [21]: 95%
